Test results taken from ChEMBL document CHEMBL1144013, “Indol-3-yl-tetramethylcyclopropyl ketones: effects of indole ring substitution on CB2 cannabinoid receptor activity” (J Med Chem, 2008).

How the values were obtained:
Homo sapiens = organism: Homo sapiens; experiment: Selectivity for human recombinant CB2 receptor over human recombinant CB1 receptor
In short: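 Ki ratio from [3H]CP-55940 (0.5 nM) competition binding: human CB1 membranes from stably expressing […] cells versus human CB2 membranes from stably expressing HEK cells. Tris-HCl pH 7.4 buffer with EDTA, MgCl2, BSA; 90 min at 30 °C; filtration counting; nonspecific with 10 µM unlabeled ligand; ≥3 experiments in duplicate.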

Cannabinoid receptor 2 [1] = biological target: T1, Cannabinoid receptor 2 (Homo sapiens, UniProt P34972); experiment: Agonist activity at human recombinant CB2 receptor expressed in HEK cells assessed as calcium mobilization by FLIPR; assay type: functional, cell-based, HEK293
In short: (§1)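 HEK cells stably coexpressing human CB2 and chimeric Gαq/o5 protein, seeded 75,000/well one day before; no-wash calcium dye.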

Cannabinoid receptor 2 [2] = biological target: T1, Cannabinoid receptor 2; experiment: Displacement of [3H]CP-55940 from human recombinant CB2 receptor expressed in HEK cells; assay type: cell-based, HEK293
Cannabinoid receptor 2 [3] = biological target: T1, Cannabinoid receptor 2; experiment: Agonist activity at human recombinant CB2 receptor expressed in HEK cells assessed as calcium mobilization by FLIPR relative to CP-55940; assay type: functional, cell-based; conditions: HEK293; in short: as §1
Cannabinoid receptor 1 = Cannabinoid receptor 1 (Homo sapiens, UniProt P21554); experiment: Displacement of [3H]CP-55940 from human recombinant CB1 receptor expressed in HEK cells; assay type: cell-based, HEK293
Sequence of Cannabinoid receptor 1 (P21554 whole entry): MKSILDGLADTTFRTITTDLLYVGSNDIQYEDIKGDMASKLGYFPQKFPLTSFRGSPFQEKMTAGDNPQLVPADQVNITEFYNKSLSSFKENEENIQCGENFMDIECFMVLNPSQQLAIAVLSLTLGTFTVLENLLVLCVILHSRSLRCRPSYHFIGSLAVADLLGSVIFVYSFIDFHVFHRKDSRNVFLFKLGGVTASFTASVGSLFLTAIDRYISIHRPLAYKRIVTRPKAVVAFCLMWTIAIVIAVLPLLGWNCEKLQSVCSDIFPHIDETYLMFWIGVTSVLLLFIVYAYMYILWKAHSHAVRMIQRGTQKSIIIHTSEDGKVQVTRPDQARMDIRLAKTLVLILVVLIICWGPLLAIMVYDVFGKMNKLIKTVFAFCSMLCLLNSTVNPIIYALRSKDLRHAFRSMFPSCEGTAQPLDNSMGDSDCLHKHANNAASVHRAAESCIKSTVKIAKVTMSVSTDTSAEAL

T1 sequence (P34972 whole entry): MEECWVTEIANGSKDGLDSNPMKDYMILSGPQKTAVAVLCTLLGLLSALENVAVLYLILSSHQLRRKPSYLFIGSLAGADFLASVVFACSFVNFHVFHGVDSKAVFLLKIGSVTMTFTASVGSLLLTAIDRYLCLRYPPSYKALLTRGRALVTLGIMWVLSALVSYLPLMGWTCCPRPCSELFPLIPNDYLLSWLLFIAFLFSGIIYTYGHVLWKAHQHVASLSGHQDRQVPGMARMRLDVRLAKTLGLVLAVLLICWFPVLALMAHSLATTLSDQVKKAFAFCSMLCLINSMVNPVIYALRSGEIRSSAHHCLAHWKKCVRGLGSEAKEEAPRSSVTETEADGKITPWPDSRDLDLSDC

SMILES | Ratio Ki (Homo sapiens) | EC50 (Cannabinoid receptor 2 [1]) | Ki (Cannabinoid receptor 2 [2]; read-out: Ki) | Activity (Cannabinoid receptor 2 [3]) | Ki (Cannabinoid receptor 1; read-out: Ki) | Ki (Cannabinoid receptor 1; read-out: Log Ki (converted)) | Ki (Cannabinoid receptor 2 [2]; hek293, read-out: Ki) | Ki (Cannabinoid receptor 2 [2]; read-out: Log Ki (converted))
CC1(C)C(C(=O)c2cn(CC3CCOCC3)c3ccc(Cl)cc23)C1(C)C | 171 | 92 nM | 3 nM | 69% | 512 nM | – | – | –
CC(=O)Nc1cccc2c1c(C(=O)C1C(C)(C)C1(C)C)cn2CCN1CCOCC1 | – | > 10000 nM | > 1000 nM | – | > 2200 nM | > 2190 nM | – | –
CC1(C)C(C(=O)c2cn(CC3CCOCC3)c3cc(S(C)(=O)=O)ccc23)C1(C)C | 423 | > 10000 nM | 3 nM | – | 1270 nM | – | – | –
CC1(C)C(C(=O)c2cn(CC3CCOCC3)c3ccc(OCc4ccccc4)cc23)C1(C)C | 183 | > 10000 nM | 1.3 nM | – | 238 nM | – | – | –
CC1(C)C(C(=O)c2cn(CC3CCOCC3)c3cc4c(cc23)OCO4)C1(C)C | – | 18 nM | 1 nM | 62% | – | – | – | –
COC(=O)c1ccc2c(C(=O)C3C(C)(C)C3(C)C)cn(CC3CCOCC3)c2c1 | – | > 10000 nM | 1.4 nM | – | – | – | – | –
Cc1ccc2c(C(=O)C3C(C)(C)C3(C)C)cn(CC3CCOCC3)c2c1 | – | > 10000 nM | 0.15 nM | – | – | – | – | –
CC1(C)C(C(=O)c2cn(CC3CCOCC3)c3cc(C(F)(F)F)ccc23)C1(C)C | 20 | > 10000 nM | 3.5 nM | – | 70 nM | – | – | –
COc1ccc2c(c1)c(C(=O)C1C(C)(C)C1(C)C)cn2CCN1CCOCC1 | > 15 | > 10000 nM | 237 nM | – | > 3500 nM | > 3470 nM | – | –
CC1(C)C(C(=O)c2cn(CC3CCOCC3)c3ccc(O)cc23)C1(C)C | – | 7 nM | 1.9 nM | 78% | – | – | – | –
COc1cc2c(cc1O)c(C(=O)C1C(C)(C)C1(C)C)cn2CC1CCOCC1 | – | > 10000 nM | 0.7 nM | – | – | – | – | –
CC1(C)C(C(=O)c2cn(CC3CCOCC3)c3cc(O)c(O)cc23)C1(C)C | – | 21 nM | 21 nM | 106% | – | – | – | –
CC1(C)C(C(=O)c2cn(CC3CCOCC3)c3cc(OCc4ccccc4)ccc23)C1(C)C | – | 135 nM | 0.88 nM | 45% | – | – | – | –
CC1(C)C(C(=O)c2cn(CC3CCOCC3)c3ccc(C#N)cc23)C1(C)C | – | 226 nM | 30 nM | 65% | – | – | – | –
CC1(C)C(C(=O)c2cn(CCN3CCOCC3)c3ccc(OCc4ccccc4)cc23)C1(C)C | – | > 10000 nM | – | – | > 10000 nM | – | > 1000 nM | > 1000 nM
CC1(C)C(C(=O)c2cn(CC3CCOCC3)c3c(O)cccc23)C1(C)C | – | > 10000 nM | 3.2 nM | – | – | – | – | –
CC1(C)C(C(=O)c2cn(CC3CCOCC3)c3cc(C#N)ccc23)C1(C)C | – | 45 nM | 5 nM | 67% | – | – | – | –
CC1(C)C(C(=O)c2cn(CC3CCOCC3)c3cc(Cl)ccc23)C1(C)C | – | 10 nM | 2.5 nM | 60% | – | – | – | –
CC1(C)C(C(=O)c2cn(CC3CCOCC3)c3ccc(OCCCCO)cc23)C1(C)C | > 38 | > 10000 nM | 260 nM | – | > 10000 nM | – | – | –

SMILES | Ratio Ki (Homo sapiens) | EC50 (Cannabinoid receptor 2 [1]) | Ki (Cannabinoid receptor 2 [2]; read-out: Ki) | Activity (Cannabinoid receptor 2 [3]) | Ki (Cannabinoid receptor 1; read-out: Ki) | Ki (Cannabinoid receptor 1; read-out: Log Ki (converted)) | Ki (Cannabinoid receptor 2 [2]; hek293, read-out: Ki) | Ki (Cannabinoid receptor 2 [2]; read-out: Log Ki (converted))
CC1(C)C(C(=O)c2cn(CC3CCOCC3)c3c(OCc4ccccc4)cccc23)C1(C)C | 353 | > 10000 nM | 3.1 nM | – | 1100 nM | – | – | –
CC1(C)C(C(=O)c2cn(CCN3CCOCC3)c3ccc(O)cc23)C1(C)C | > 109 | > 10000 nM | 92 nM | – | > 10000 nM | – | – | –
CC1(C)C(C(=O)c2cn(CCN3CCOCC3)c3cccc(NS(C)(=O)=O)c23)C1(C)C | – | > 10000 nM | > 1000 nM | – | – | – | – | –
CC1(C)C(C(=O)c2cn(CC3CCOCC3)c3ccc(OCCCCBr)cc23)C1(C)C | > 139 | > 10000 nM | 72 nM | – | > 10000 nM | – | – | –
CC1(C)C(C(=O)c2cn(CC3CCOCC3)c3cc(CN)ccc23)C1(C)C | > 16 | > 10000 nM | 62 nM | – | > 1000 nM | – | – | –
CC1(C)C(C(=O)c2cn(CC3CCOCC3)c3ccc(-c4ccccc4)cc23)C1(C)C | – | > 10000 nM | 58 nM | – | – | – | – | –
CC1(C)C(C(=O)c2cn(CC3CCOCC3)c3ccc(CN)cc23)C1(C)C | – | > 10000 nM | > 1000 nM | – | > 10000 nM | – | – | –
CCCn1c(C)c(C(=O)c2cccc3ccccc23)c2ccccc21 | – | – | – | 75% | – | – | – | –
COc1ccc2c(C(=O)C3C(C)(C)C3(C)C)cn(CC3CCOCC3)c2c1 | 78 | > 10000 nM | 0.51 nM | – | 40 nM | – | – | –
CC1(C)C(C(=O)c2cn(CCN3CCOCC3)c3cc(OCc4ccccc4)ccc23)C1(C)C | – | > 10000 nM | 2.9 nM | – | – | – | – | –
CC1(C)C(C(=O)c2cn(CC3CCOCC3)c3cc(Br)ccc23)C1(C)C | – | > 10000 nM | 0.65 nM | – | – | – | – | –
CC1(C)C(C(=O)c2cn(CCN3CCOCC3)c3cccc([N+](=O)[O-])c23)C1(C)C | > 34 | > 10000 nM | 297 nM | – | > 10000 nM | – | – | –
COC(=O)c1ccc2c(c1)c(C(=O)C1C(C)(C)C1(C)C)cn2CC1CCOCC1 | > 42 | > 10000 nM | 238 nM | – | > 10000 nM | – | – | –
COc1cccc2c(C(=O)C3C(C)(C)C3(C)C)cn(CC3CCOCC3)c12 | – | > 10000 nM | 0.12 nM | – | – | – | – | –
COCc1ccc2c(c1)c(C(=O)C1C(C)(C)C1(C)C)cn2CC1CCOCC1 | – | 41 nM | 26 nM | 50% | – | – | – | –
CC1(C)C(C(=O)c2cn(CC3CCOCC3)c3ccccc23)C1(C)C | – | 7 nM | 0.21 nM | 133% | – | – | – | –
COc1cc2c(cc1OCc1ccccc1)c(C(=O)C1C(C)(C)C1(C)C)cn2CC1CCOCC1 | – | > 10000 nM | 1.8 nM | – | – | – | – | –
CN1CCCCC1Cn1cc(C(=O)c2cc([N+](=O)[O-])ccc2I)c2ccccc21 (centres undefined) | 110 | > 10000 nM | 11.5 nM | – | 1270 nM | – | – | –
COc1ccc2c(C(=O)C3C(C)(C)C3(C)C)cn(CCN3CCOCC3)c2c1 | – | > 10000 nM | – | – | – | – | – | 1.58 nM
